Measurements: ChEMBL document CHEMBL1122242, “Phenylenebis(oxy)bis[2,2-dimethylpentanoic acid]s: agents that elevate high-density lipoproteins” (1983)

How the values were obtained:
Type in all cases: functional
Rattus norvegicus [1] = organism: Rattus norvegicus; experiment: Hypolipidemic effects(plasma cholesterol) in male rats
How it was run: (§1)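 Male rats, 10 per group, fed 7 days on chow with 10% fat (5.5% added peanut oil), 1.5% cholesterol and 0.1% cholic acid. Oral gavage on days 4-7 in 4% acacia, usually 50 mg/kg daily. Fasted overnight, killed day 8, atrial blood into EDTA. Plasma cholesterol, TG and HDL cholesterol (after MnCl2/heparin precipitation) by Autoanalyzer. % change vs controls, Student's t test.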

Rattus norvegicus [2] = organism: Rattus norvegicus; experiment: Hypolipidemic effects(liver weight) in male rats; how it was run: as §1
Rattus norvegicus [3] = organism: Rattus norvegicus; experiment: Hypolipidemic effects(plasma TG) in male rats; how it was run: as §1
Rattus norvegicus [4] = experiment: Hypolipidemic effects (high-density lipoprotein (HDL) cholesterol) in male rats;Compound was screening orally at 50 mg/Kg; how it was run: as §1
Rattus norvegicus [5] = experiment: Hypolipidemic effects (high-density lipoprotein (HDL) cholesterol) in male rats; Compound was screening orally at 50 mg/Kg; how it was run: as §1
Rattus norvegicus [6] = experiment: Hypolipidemic effects (low-density lipoprotein (LDL) cholesterol) in male rats; Compound was screening orally at 50 mg/Kg; how it was run: as §1

| SMILES | Change (Rattus norvegicus [1]) [%] | Change (Rattus norvegicus [2]) [%] | Change (Rattus norvegicus [3]) [%] | Change (Rattus norvegicus [4]) [%] | Change (Rattus norvegicus [5]) [%] | Change (Rattus norvegicus [6]) [%] |
| --- | --- | --- | --- | --- | --- | --- |
| CC(C)(CCOc1ccc(Sc2ccc(OCCC(C)(C)C(=O)O)cc2)cc1)C(=O)O | -25 | 0 | -32 | 46 | – | – |
| CC(C)(CCOc1ccc(OCCC(C)(C)C(=O)O)cc1)C(=O)O | -33 | 40 | 0 | 370 | – | – |
| COC(=O)C(C)(C)CCCOc1cccc(OCCCC(C)(C)C(=O)OC)c1NC(C)=O | 0 | 0 | 0 | – | 0 | 0 |
| C/C=C/c1cc(OCCCC(C)(C)C(=O)OC)ccc1OCCCC(C)(C)C(=O)OC | -39 | 29 | -31 | – | 268 | -66 |
| COC(=O)c1ccc(OCCCC(C)(C)C(=O)OC)cc1OCCCC(C)(C)C(=O)OC | 0 | 0 | 0 | – | 0 | 0 |
| COC(=O)C(C)(C)CCCSc1ccc(Cl)c(SCCCC(C)(C)C(=O)OC)c1 | -53 | 0 | 0 | – | 56 | -52 |
| CCOC(=O)C(C)(C)CCCOc1ccc(OCCCC(C)(C)C(=O)OCC)c(-c2ccccc2)c1 | 43 | 20 | 0 | – | 536 | -18 |
| CC(=O)OCC(C)(C)CCCOc1ccc(OCCCC(C)(C)COC(C)=O)c(-c2ccccc2)c1 | 0 | 19 | 0 | – | 602 | -36 |
| COC(=O)C(C)(C)CCCOc1ccc(OCCCC(C)(C)C(=O)OC)c(C#N)c1C#N | 0 | 0 | 0 | – | 0 | 0 |
| COC(=O)c1c(OCCCC(C)(C)C(=O)OC)cccc1OCCCC(C)(C)C(=O)OC | 0 | 0 | 0 | – | 21 | 0 |
| COC(=O)c1cc(OCCCC(C)(C)C(=O)OC)cc(OCCCC(C)(C)C(=O)OC)c1 | 0 | 0 | 0 | – | 0 | 0 |
| COC(=O)C(C)(C)CCCOc1ccc(OCCCC(C)(C)C(=O)OC)c(C(C)=O)c1 | 0 | 21 | 20 | – | 381 | -39 |
| CC(C)(CCCOc1ccc([S+]([O-])CCCC(C)(C)C(=O)O)cc1)C(=O)O (configuration not stated) | -33 | 19 | 16 | – | 289 | -31 |
| COc1ccc(-c2cc(OCCCC(C)(C)C(=O)O)ccc2OCCCC(C)(C)C(=O)O)cc1 | -30 | 0 | -30 | – | 52 | -38 |
| CCCCCc1cc(OCCCC(C)(C)C(=O)OC)cc(OCCCC(C)(C)C(=O)OC)c1 | -57 | 8 | -32 | – | 47 | -67 |
| CC(C)(CCCOc1ccc(OCCCC(C)(C)C(=O)Oc2ccc(C(C)(C)C)cc2)cc1)C(=O)Oc1ccc(C(C)(C)C)cc1 | 0 | 0 | 0 | – | 0 | 0 |
| COC(=O)C(C)(C)CCCOc1cc(C)c(OCCCC(C)(C)C(=O)OC)cc1C | -30 | 14 | 27 | – | 688 | -64 |
| COC(=O)C(C)(C)CCCOc1ccc(OCCCC(C)(C)C(=O)OC)c(C=O)c1 | 0 | 9 | 0 | – | 217 | -20 |
| CC(C)(CCOc1ccc(OCCC(C)(C)C(=O)O)c(Cl)c1)C(=O)O | -62 | 13 | -32 | 348 | – | – |
| CC(C)(CCCOc1ccc(OCCCC(C)(C)C(=O)O)c(Sc2ccccc2)c1)C(=O)O | 32 | 14 | 44 | – | 428 | -30 |
| CC(C)(CCCOc1ccc(Oc2ccc(OCCCC(C)(C)C(=O)O)cc2)cc1)C(=O)O | -35 | 0 | 0 | – | 0 | -36 |
| CC(C)(CCCOc1ccc(OCCCC(C)(C)C(=O)O)c(C(O)c2ccccc2)c1)C(=O)O (configuration not stated) | -17 | 16 | 27 | – | 410 | -42 |
